The record followed here is ChEMBL document CHEMBL5032505, “Design, Synthesis, and Activity Evaluation of Stereoconfigured Tartarate Derivatives as Potential Anti-inflammatory Agents In Vitro and In Vivo” (J Med Chem, 2021).

Active and inactive are the calls of the source. The rule behind the calls is not given here.

The test system of series [1] is Mus musculus. Kind of series: Sedative activity in Swiss albino mouse at 300 mg/kg, po after 1 hr. As to conditions: in vivo. The class given is ADME, organism-based. In a few lines: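 Acute oral toxicity in Swiss albino mice fasted 4 h, three per group, vehicle control group alongside. Single 300 mg/kg oral dose, continuous observation for 4 h, then periodic checks over 14 days.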

The subject of series [2] is Mus musculus. Put plainly: Antiinflammatory activity against Swiss albino mouse assessed as reduction in carragenan-induced paw edema at 5 mg/kg treated 30 mins prior to carrageenan challenge and measured upto 360 mins relative to control. It counts as functional. The arrangement: scale not given: the % may be the effect or the level left. As to conditions: time 390 min, 6.5 h. In a few lines: (§1)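 100 μL freshly prepared 1% carrageenan injected into the subplantar hind paw, with indomethacin (10 mg/kg) or test compound given 30 min before. Dose–response arm used 0.5, 2.5, 5, 10, 20 mg/kg. Six animals per group. Paw thickness (mm) read at 15, 30, 60, 120, 180, 240, 300, 360 min. Result expressed as % decrease versus control.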

The nature of series [3]: Tmax in Swiss albino mouse at 10 mg/kg, ip measured upto 24 hrs by LC-MS analysis. It counts as ADME, organism-based. As to conditions: in vivo. In a few lines: (§2)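 Swiss albino mice (25−35 g), either sex, 10 groups of three. 10 mg/kg suspended in 0.1% CMC, given i.p. Ketamine anaesthesia (50 mg/kg i.p.). Jugular vein blood taken at 30, 45, 60 min and 2, 3, 4, 6, 8, 11, 24 h into heparinised tubes, triplicate samples per time point.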

Series [4] addresses T1, Prostaglandin G/H synthase 1 (Ovis aries) (UniProt P05979).
T1 sequence (whole entry): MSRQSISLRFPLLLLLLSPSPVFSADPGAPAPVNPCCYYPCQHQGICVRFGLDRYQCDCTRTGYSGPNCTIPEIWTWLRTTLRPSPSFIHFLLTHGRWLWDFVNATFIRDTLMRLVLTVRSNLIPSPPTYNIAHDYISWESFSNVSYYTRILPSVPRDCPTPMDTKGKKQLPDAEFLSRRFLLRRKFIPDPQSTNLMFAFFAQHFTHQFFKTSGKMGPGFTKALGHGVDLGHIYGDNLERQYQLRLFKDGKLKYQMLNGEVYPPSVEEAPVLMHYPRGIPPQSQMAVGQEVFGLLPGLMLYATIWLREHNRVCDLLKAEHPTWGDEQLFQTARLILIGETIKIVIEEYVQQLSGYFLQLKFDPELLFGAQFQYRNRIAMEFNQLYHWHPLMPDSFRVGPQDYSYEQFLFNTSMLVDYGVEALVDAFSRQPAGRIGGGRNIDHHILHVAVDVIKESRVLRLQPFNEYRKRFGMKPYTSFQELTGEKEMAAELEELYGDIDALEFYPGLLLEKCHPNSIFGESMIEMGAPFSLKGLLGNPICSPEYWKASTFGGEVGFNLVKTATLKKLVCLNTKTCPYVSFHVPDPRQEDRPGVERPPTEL
Kind of series: Binding affinity to ovine COX-1 assessed as change in entropy by isothermal titration calorimetry. In a few lines:
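ITC at 25 °C in 0.1 M Tris buffer. Ligand at 100 μM in DMSO:Tris (1:9) titrated from a syringe stirred at 500 rpm into enzyme in the sample cell, 120 s spacing. 40 × 1 μL injections, except COX-1 at 20 × 2 μL. Buffer-only control titrations were subtracted.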
On the technique in general: ITC needs no label: the signal is the heat of the interaction.

A short description of series [5]: Inhibition of soybean LOX using arachidonic acid as substrate incubated for 5 mins. The arrangement: species or system Glycine max. In a few lines:
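Soybean lipoxygenase in assay buffer, compounds at 10⁻⁴–10⁻⁸ M from DMSO stocks, triplicate. Reaction started with arachidonic acid and shaken 5 min. Chromogen added, shaken 5 min more, absorbance read at 490 nm. Blanks were buffer + AA. % inhibition computed with chromogen extinction coefficient 9.47 mM⁻¹.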

For series [6], the system named is Mus musculus. Put plainly: Analgesic activity in Swiss albino mouse assessed as inhibition of acetic acid-induced writhing at 5 mg/kg, ip preincubated for 30 mins with L-NIL followed by compound addition for 30 mins prior to acetic acid challenge and measured after 30 mins. The class given is functional, organism-based. As to conditions: time 60.0 min. (In general: An intraperitoneal irritant provokes the stretching counted in writhing tests.)

The subject of series [7] is Mus musculus. Kind of series: Analgesic activity in Swiss albino mouse assessed as inhibition of acetic acid-induced writhing at 5 mg/kg, ip administered 30 mins prior to acetic acid challenge and measured after 30 mins relative to control. It counts as functional. The arrangement: scale not given: the % may be the effect or the level left. As to conditions: time 60 min, 1 h. A digest of the protocol: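 Mice pretreated i.p. with indomethacin (10 mg/kg) or test compound (5 mg/kg) 30 min before 0.6% v/v acetic acid injection. Control group also received acetic acid. Animals placed in a transparent box and abdominal writhings counted for 30 min. Six animals per group, one-way ANOVA with Tukey's test, mean ± SEM.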

The nature of series [8]: Cmax in Swiss albino mouse at 10 mg/kg, ip measured upto 24 hrs by LC-MS analysis. The class given is ADME, organism-based. On the set-up: route intraperitoneal, dose 10 mg/kg, time <=24. Particulars: in vivo. In a few lines: as §2
Series [9] relates to Mus musculus. Put plainly: Antiinflammatory activity against Swiss albino mouse assessed as reduction in carragenan-induced paw edema at 10 mg/kg treated 30 mins prior to carrageenan challenge and measured upto 360 mins relative to control. It counts as functional. The arrangement: scale not given: the % may be the effect or the level left. Particulars: time 390 min, 6.5 h. In a few lines: as §1

Series [10] concerns Mus musculus. Put plainly: Antiinflammatory activity against Swiss albino mouse assessed as reduction in carragenan-induced paw edema at 2.5 mg/kg treated 30 mins prior to carrageenan challenge and measured upto 360 mins relative to control. It counts as functional. The arrangement: scale not given: the % may be the effect or the level left. Particulars: time 390 min, 6.5 h. In a few lines: as §1

In series [11] the target is Prostaglandin G/H synthase 1 (Homo sapiens) (UniProt P23219). Put plainly: Inhibition of COX1 in human whole blood assessed as reduction in calcium ionophore-stimulated TXB2 production by ELISA. The class given is tissue-based.
Series [12] relates to Mus musculus. Put plainly: Antiinflammatory activity against Swiss albino mouse assessed as reduction in carragenan-induced paw edema at 20 mg/kg treated 30 mins prior to carrageenan challenge and measured upto 360 mins relative to control. The class given is functional. The arrangement: scale not given: the % may be the effect or the level left. Particulars: time 390 min, 6.5 h. A digest of the protocol:
as §1

The subject of series [13] is Mus musculus. Put plainly: Antiinflammatory activity against Swiss albino mouse assessed as reduction in carragenan-induced paw edema at 0.5 mg/kg treated 30 mins prior to carrageenan challenge and measured upto 360 mins relative to control. It counts as functional. As to conditions: time 390 min, 6.5 h. On the set-up: scale not given: the % may be the effect or the level left. In a few lines:
as §1

For series [14], the target named is T2, Prostaglandin G/H synthase 2 (Homo sapiens) (UniProt P35354).
T2 sequence (whole entry): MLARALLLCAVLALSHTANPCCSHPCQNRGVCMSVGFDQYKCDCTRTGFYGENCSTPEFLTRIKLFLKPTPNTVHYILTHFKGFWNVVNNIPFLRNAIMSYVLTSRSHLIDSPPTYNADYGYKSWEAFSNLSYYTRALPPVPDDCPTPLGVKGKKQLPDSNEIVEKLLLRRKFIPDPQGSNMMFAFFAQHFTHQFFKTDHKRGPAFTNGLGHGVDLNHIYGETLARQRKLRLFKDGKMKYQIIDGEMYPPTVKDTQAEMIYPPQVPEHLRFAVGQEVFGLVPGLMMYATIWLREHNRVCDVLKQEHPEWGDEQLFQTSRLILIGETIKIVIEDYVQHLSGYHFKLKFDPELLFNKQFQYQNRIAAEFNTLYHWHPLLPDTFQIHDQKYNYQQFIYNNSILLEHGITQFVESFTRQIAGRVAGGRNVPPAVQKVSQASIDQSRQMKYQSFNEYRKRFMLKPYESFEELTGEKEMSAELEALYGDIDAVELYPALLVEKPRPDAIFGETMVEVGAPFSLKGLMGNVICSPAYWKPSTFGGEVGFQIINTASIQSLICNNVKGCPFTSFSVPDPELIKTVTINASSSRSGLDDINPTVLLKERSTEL

A further series deals with Albumin (Homo sapiens, UniProt P02768). Kind of series: Binding affinity to HSA assessed as association constant at equilibrium by isothermal titration calorimetry.
Chain of Albumin (P02768 whole entry): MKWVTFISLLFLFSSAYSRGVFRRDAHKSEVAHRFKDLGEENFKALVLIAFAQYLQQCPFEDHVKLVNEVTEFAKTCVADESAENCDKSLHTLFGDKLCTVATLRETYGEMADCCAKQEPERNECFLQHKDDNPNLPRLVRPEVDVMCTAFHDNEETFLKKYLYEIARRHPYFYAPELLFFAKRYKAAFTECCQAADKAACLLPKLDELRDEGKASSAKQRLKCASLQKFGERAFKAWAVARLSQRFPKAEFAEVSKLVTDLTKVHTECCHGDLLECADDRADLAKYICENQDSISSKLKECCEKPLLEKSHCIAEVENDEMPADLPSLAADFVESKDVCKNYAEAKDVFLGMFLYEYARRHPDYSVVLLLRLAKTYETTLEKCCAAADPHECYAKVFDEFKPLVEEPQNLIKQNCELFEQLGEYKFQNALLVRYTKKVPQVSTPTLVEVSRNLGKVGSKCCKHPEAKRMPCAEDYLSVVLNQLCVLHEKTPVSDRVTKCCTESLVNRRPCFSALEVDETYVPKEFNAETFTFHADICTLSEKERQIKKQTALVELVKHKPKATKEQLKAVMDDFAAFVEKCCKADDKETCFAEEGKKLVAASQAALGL

Chain of Prostaglandin G/H synthase 1 (Homo sapiens) (P23219 whole entry): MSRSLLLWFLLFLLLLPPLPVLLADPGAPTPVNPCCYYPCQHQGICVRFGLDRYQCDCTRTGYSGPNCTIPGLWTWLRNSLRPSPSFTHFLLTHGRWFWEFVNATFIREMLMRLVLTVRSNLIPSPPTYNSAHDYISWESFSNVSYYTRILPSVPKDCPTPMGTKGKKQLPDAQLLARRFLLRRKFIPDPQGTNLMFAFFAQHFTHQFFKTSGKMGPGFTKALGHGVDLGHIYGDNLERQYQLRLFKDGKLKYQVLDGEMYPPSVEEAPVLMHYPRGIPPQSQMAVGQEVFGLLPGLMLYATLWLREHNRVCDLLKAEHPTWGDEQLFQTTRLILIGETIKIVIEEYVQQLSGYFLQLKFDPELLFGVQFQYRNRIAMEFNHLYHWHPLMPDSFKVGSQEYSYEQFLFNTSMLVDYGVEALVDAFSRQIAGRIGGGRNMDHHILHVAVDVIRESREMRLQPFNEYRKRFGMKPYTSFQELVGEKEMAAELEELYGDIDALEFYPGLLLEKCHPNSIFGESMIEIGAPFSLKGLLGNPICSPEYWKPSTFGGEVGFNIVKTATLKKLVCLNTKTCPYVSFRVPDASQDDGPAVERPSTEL

Take `O=C(O)Cn1nncc1CO[C@@H](C(=O)O)[C@@H](OCc1cnnn1CC(=O)O)C(=O)O`: the Activity entry is “Toxic” in the series on Mus musculus [1]; 32.6% in the series with Mus musculus [2]; 65% in the series with Mus musculus [7]; 36.5% in the series with Mus musculus [9]; 5.4% with Mus musculus [10]; 1.6 ng/mL in [11]. Moreover, the results for the Activity with Mus musculus [12] and in the series on Mus musculus [13] were 38.5% and 2%, respectively. Also, the Tmax in [3] amounted to 1 h. For the same compound, the TdeltaS in series [4] is -595 kcal/mol. For the same compound, the concentration for half-maximal inhibition (IC50) in series [5] stood at 7 nM. For the same compound, in the series with Mus musculus [6], the outcome was Active. This compound also registered a Cmax in series [8] of 26000 ng/mL. The figures for the Ka (in the series on Glycine max; in series [14]; at Albumin) were 1.33 10^5/M, 6.07 10^5/M and 11800 M⁻¹, respectively.

In general, Tmax refers to the time from dosing to the highest level. For orientation: IC50 means the concentration needed to halve the response being measured. For orientation: Cmax means the maximum level reached in the sampled fluid or tissue.
